Data on one molecule can be found in ChEMBL document CHEMBL3414459, “Phenolic thio- and selenosemicarbazones as multi-target drugs” (Eur J Med Chem, 2015).

Calls of active or inactive are those of the source. The calls are words filed in the database; no cut-off is given here.

In series [1] the test system is T47D. Kind of series: Antiproliferative activity against human T47D cells after 48 hrs by sulforhodamine B assay. It counts as functional. In outline:
(§1)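 Exponentially growing cells trypsinized into penicillin/streptomycin medium, >97% viable by trypan blue. Seeded per well: 10,000 (A549, HBL-100, HeLa, SW1573), 15,000 (T-47D), 20,000 (WiDr). Treatment began day 1, DMSO stocks 40 mM, 0.25% DMSO as control, triplicate, 48 h. Cells fixed with cold TCA 60 min at 4 °C, SRB stained, OD492 read, medium background subtracted.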

Series [2] in a line: Inhibition of baker's yeast alpha-glucosidase using p-nitrophenyl-alpha-D-glucopyranoside substrate assessed as inhibition constant for enzyme-substrate-compound binding by measuring reduction in p-nitrophenolate formation. The gist of the method: (§2)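 Same α-glucosidase conditions: pH 6.8 phosphate buffer, 25 °C, A400 for p-nitrophenolate, 5% DMSO. Done for inhibitors exceeding 50% inhibition at 500 µM. Rates measured at 5 substrate concentrations from 0.25 to 4.0 K_m, each at a fixed inhibitor concentration, using 2–3 inhibitor concentrations. Lineweaver–Burk double reciprocal plots gave the inhibition mode and constants K_ia (E) and K_ib (ES).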

Series [3] is described as follows: Antioxidant activity assessed as H2O2 scavenging activity at 100 uM incubated for 20 mins by phenol red based assay. It counts as physicochemical. The gist of the method:
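Compound at 100 µM final, or DMSO control, in 0.1 M phosphate buffer pH 7.4 with H2O2 and 0.1 M NaCl, incubated in the dark at 37 °C for 20 min. Phenol red (0.2 mg/mL) and horseradish peroxidase (0.1 mg/mL) added, 15 min at 37 °C. NaOH added, 10 min at rt, A610 read. % reduction = (A_control − A_sample)/A_control × 100.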

Series [4] deals with T47D. Briefly: Potency index, ratio of GI50 for cisplatin to GI50 for compound against human T47D cells after 48 hrs by sulforhodamine B assay. It counts as functional.
In series [5] the test system is SW1573. Briefly: Antiproliferative activity against human SW1573 cells after 48 hrs by sulforhodamine B assay. It counts as functional. The note with it: SW1573, 48 h. In outline:
as §1
In general terms: The SRB assay estimates cell density from bound dye.

Series [6] deals with HeLa. Briefly: Potency index, ratio of GI50 for 5-fluorouracil to GI50 for compound against human HeLa cells after 48 hrs by sulforhodamine B assay. It counts as functional.
Series [7] in a line: Antiproliferative activity against human HBL100 cells after 48 hrs by sulforhodamine B assay. It counts as functional. The note with it: HBL-100, 48 h. The gist of the method:
as §1

Series [8] deals with A549. Briefly: Antiproliferative activity against human A549 cells after 48 hrs by sulforhodamine B assay. The note with it: A549, 48 h. It counts as functional. In outline:
as §1

The nature of series [9]: Inhibition of baker's yeast alpha-glucosidase using p-nitrophenyl-alpha-D-glucopyranoside substrate assessed as reduction in p-nitrophenolate formation at 500 uM. Conditions: Saccharomyces bayanus. The gist of the method: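 α-Glucosidase in 0.1 M phosphate buffer pH 6.8 with p-nitrophenyl-α-D-glucopyranoside at K_M (250 µM; K_M 0.25 mM). Inhibitor at 500 µM final or DMSO, DMSO 5% v/v.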

In series [10] the test system is Saccharomyces bayanus. Briefly: Un-competitive inhibition of baker's yeast alpha-glucosidase using p-nitrophenyl-alpha-D-glucopyranoside substrate assessed as reduction in p-nitrophenolate formation by Lineweaver-Burk plot. The gist of the method:
as §2

Series [11] concerns WiDr. Kind of series: Antiproliferative activity against human WiDr cells after 48 hrs by sulforhodamine B assay. It counts as functional. In outline:
as §1

Series [12] has as its system WiDr. Kind of series: Potency index, ratio of GI50 for cisplatin to GI50 for compound against human WiDr cells after 48 hrs by sulforhodamine B assay. It counts as functional.
The nature of series [13]: Antioxidant activity assessed as inhibition of the lipid peroxidation at 0.74 mM incubated for 24 hrs by ferric thiocyanate method. The note with it: 740 µM. It counts as physicochemical. In outline: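 Ferric thiocyanate method at 0.74 mM. 10.0 mM DMSO stock combined with methanolic linoleic acid in 0.2 M phosphate buffer pH 7.0. AAPH added, then 24 h at 50 °C in the dark; DMSO served as control. An aliquot was diluted in H2O–DMSO with NH4SCN and FeCl2 in HCl. After 3 min at rt, A546 read. % inhibition relative to control.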

Series [14] concerns T47D. Briefly: Potency index, ratio of GI50 for 5-fluorouracil to GI50 for compound against human T47D cells after 48 hrs by sulforhodamine B assay. It counts as functional.
In series [15] the test system is WiDr. Kind of series: Potency index, ratio of GI50 for 5-fluorouracil to GI50 for compound against human WiDr cells after 48 hrs by sulforhodamine B assay. It counts as functional.
In series [16] the test system is HeLa. Briefly: Antiproliferative activity against human HeLa cells after 48 hrs by sulforhodamine B assay. It counts as functional. In outline: as §1
Series [17] is described as follows: Antioxidant activity assessed as DPPH free radical scavenging activity incubated for 30 mins. It counts as physicochemical. The gist of the method:
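DPPH in HPLC-grade solvent mixed with compound in DMSO at 7 concentrations, or with DMSO alone as control. Kept in the dark at rt for 30 min, then A515 read against a blank. % DPPH remaining = A_sample/A_control × 100, plotted against concentration; EC50 taken from the straight line. Triplicate.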

Consider `Oc1ccc(/C=N/NC(=[Se])Nc2cccc3ccccc23)cc1`, for which the GI50 (in general, the concentration that inhibits growth by half) in series [1] was 2500 nM; in [5] it was 2300 nM; in series [7] it was 2100 nM; in series [8] it was 1300 nM; in series [11], 2300 nM; in series [16] it was 2200 nM. For the same molecule, the Ki (commonly a dissociation constant, usually derived from enzyme kinetics or from competition with a known ligand) in series [2] came to 59 µM. Also, the “inhibition (INH)” value in series [3] stood at 53.1%; in [13], 23.3%. For the same molecule, the RatioGI50 is 6 in series [4]; 6.5 in series [6]; 11 in series [12]; 19 in series [14]; 21 in [15]. Also, the inhibition (usually the percentage by which the read-out fell short of the control) in [9] came out at 100%. In series [10], the inhibition entry was “Active”. In addition, the EC50 (usually the concentration that produces a half-maximal response) in series [17] is 21.7 µM.
